# High-throughput results as filed in PubChem BioAssay.
# Only some compounds are listed: those with a hit (about 2% of all), similar ones and a draw of the others.
# HEK293 NFkB inh = lowers PMA/ionomycin-induced NF-kB signal in HEK293 cells; HEK-293 NF-kB luciferase reporter, luminescence; inhibition, % at 3 µM; 62,000 tested, 0.21% active; AID 465;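 active = inhibition above the mean of all tested compounds plus 3 SD, cut at about 40% in these data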;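 note: 0% = stimulated DMSO wells and 100% = 10 µM reference inhibitor 5653914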
#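 Signal: luciferase luminescence; Material: HEK-293 cells with stable firefly luciferase reporter driven by four HIV NF-kB elements; Probe or stimulus: PMA with ionomycin; Replication: tested once; Times: 1 h compound pretreatment, then 16 h stimulation at 37 °C, 5% CO2; Benchmarks: DMSO and 10 µM reference inhibitor; Evaluation: per-plate % inhibition versus controls.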
# Jurkat tox 60K = cytotoxicity toward Jurkat cells. Jurkat E6.1 viability, ATP luminescence, 48 h. 56,000 tested, 1.2% active. inhibition, % at 4 µM. AID 463;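 active = inhibition above the mean inhibition of all tested compounds plus 3 SD, cut at about 28% in these data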
# SK-BR-3 tox 24h = SK-BR-3 proliferation inhibitors; viability, % at 10 µM; SK-BR-3 viability, CellTiter-Glo ATP luminescence, 24 h; stronger effect = lower value; 41,000 tested, 0.47% active;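 active = viability at or below the median of all test compounds minus 3 SD, in both replicates if run twice, cut at about 45% in these data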;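 note: 100% = median untreated cell wells and 0% = median positive control drug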
# Her2 expr inh = inhibitors of human Her2 kinase expression; SKBR-3 HER2 protein level, AlphaScreen, 18-24 h; stronger effect = lower value; HER2 level % of control, % at 10 µM; 65,000 tested, 0.69% active;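 active = HER2 level under 5% of the carrier-only control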;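 note: 100% = DMSO carrier and 0% = 500 nM PU-H71 HSP90 inhibitor; lower value means stronger loss of Her2 protein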
# The depositor's hits bear a star; . = no result given.
SMILES,HEK293 NFkB inh,Jurkat tox 60K,SK-BR-3 tox 24h,Her2 expr inh
O=C(c1cc(-c2ccccc2O)on1)N1CCc2ccccc2C1,9,-6,.,77
CCOC(=O)C1(N(CC)CC)Sc2cc(C)ccc2NC1=O (stereo unspecified),6,36*,78,74
O=C(O)[C@@H]1CCCC[C@@H]1C(=O)N1CCc2ccccc2C1CN1C(=O)c2ccccc2C1=O (stereo partly specified),59*,2,93,100
Cc1cc(C)n(-c2nc3ccccc3c(=O)n2OCC(=O)OCc2ccccc2)n1,4,56*,139,96
CC1(C(=O)NC2CCCCCCC2)CCC(=O)N1Cc1cccnc1 (stereo unspecified),0,-1,.,121
Cc1cc2ccccc2c(=O)n1CC(=O)N1CCN(c2cccc(Cl)c2)CC1,18,1,29*,145
Cc1ccc2c(CSc3nc4ccccc4c(=O)n3CCCO)cc(=O)oc2c1,23,1,.,89
CCCn1c(Nc2nc3ccccc3n2C)nc2ccccc21,10,-18,9.8*,-22*
COc1cccc(C2=NOC(C(=O)Nc3cc(OC)c(OC)c(OC)c3)C2)c1 (stereo unspecified),12,15,.,114
Cc1ccnc(SCCn2c(Br)nc3c2c(=O)n(C)c(=O)n3C)n1,26,-5,94,65
CC1CCCCC1NC(=O)c1cn(C)c2ccc(S(=O)(=O)N3CCCC3)cc2c1=O (stereo unspecified),0,13,43*,99
Cn1c(=O)c(C(=O)c2ccccc2)nc2ccccc21,-1,4,104,146
N#CC1=C2SCN(c3ccccc3)CN2C(=O)CC1c1cccs1 (stereo unspecified),-6,-3,92,-20*
CCc1cc(-c2[nH]ncc2-c2ccc3c(c2)OCO3)c(O)cc1O,16,12,.,-1.1*
C/C(N)=C(/C#N)C(=O)CSc1nnnn1-c1ccc(C)cc1C,9,30*,.,129
O=C(c1ccc2nc(-c3ccco3)c(-c3ccco3)nc2c1)N1CCN(c2ccccc2)CC1,5,2,85,68
Cc1c(C#N)c(N=CN(C)C)c(C(=O)c2ccccc2)n1-c1ccccc1,5,6,.,112
COc1cc2[nH]c(=O)n(CCC(=O)N3CCN(c4cccc(C)c4C)CC3)c(=O)c2cc1OC,18,.,4.9*,-23*
Nc1nnc(CCN2C(=O)CSC2=O)s1,11,-1,40*,102
CCSC1(SCC)N=C(N)C2(C#N)C(c3ccc(OC)c(OC)c3OC)C12C#N (stereo unspecified),2,2,100,3.5*
Cc1c(NC(=O)c2cccc(F)c2)c(=O)n(-c2ccccc2)n1C,3,-3,94,-26*
CCc1nnc(NC(=O)CSc2nnc(CSc3nc(C)cc(C)n3)o2)s1,23,3,102,81
CC(c1ccccc1)N1CNc2c(c(=O)n(C)c(=O)n2C)C1 (stereo unspecified),12,1,133,94
Cc1sc2ncnc(Sc3nnc4sc5ccccc5n34)c2c1C,6,.,110,.
Cc1cc(C)nc(N2CCCC(C(=O)Nc3nc4ccc(S(C)(=O)=O)cc4s3)C2)n1 (stereo unspecified),11,7,85,58
SMILES,HEK293 NFkB inh,Jurkat tox 60K,SK-BR-3 tox 24h,Her2 expr inh
COc1ccc(C(=O)c2ccc(OC)c(OC)c2)cc1OC,11,-3,104,125
Cc1cc(C)c2ccc(N)nc2c1O,12,44*,76,66
Cn1cc(/C=N/n2cnc3scc(-c4ccc(Cl)cc4)c3c2=O)c2ccccc21,40*,96*,.,89
O=C(c1n[nH]c(=O)c2ccccc12)N1CCN(c2ccccc2)CC1,1,4,75,-20*
COc1ccc(S(=O)(=O)N2CCC(C(N)=O)(N3CCCCC3)CC2)cc1,4,6,.,76
N#CC1=C2SCC(O)(c3ccccc3)N2C(=O)CC1c1cccs1 (stereo unspecified),48*,79*,.,60
C=CCOC(=O)C1=C(C)Nc2nnnn2C1c1cc(OC)ccc1OC (stereo unspecified),4,4,111,-18*
CCN(C(=O)c1ccc(C(C)(C)C)cc1)c1nnc(Cn2nnc3ccccc32)s1,40*,101*,128,64
COc1cc(NS(=O)(=O)c2ccc3c(c2)oc(=O)n3C)cc(OC)c1OC,5,40*,.,40
CCn1c(SCC(=O)C(C)(C)C)nnc1-c1cnccn1,4,6,.,-19*
COc1ccc(OC)c(C2C(C(=O)c3ccco3)=C(O)C(=O)N2CCCN2CCOCC2)c1 (stereo unspecified),.,.,103,86
CCOP(=O)(c1ccc(N(C)C)cc1)C(O)c1cc(OC)c(OC)c(OC)c1 (stereo unspecified),0,1,81,103
CN1CCc2c(n(CC(O)CN3C(=O)c4ccccc4S3(=O)=O)c3ccccc23)C1=O (stereo unspecified),.,.,112,95
COC(=O)c1cccc(CSc2nnc(-c3ccco3)n2-c2ccccc2)c1,6,12,35*,109
COc1cccc(-c2nnn(CC(=O)O)n2)c1,2,1,99,-22*
